Tested on: NSCLC-H292 cells
Experiment: Flow cytometry cell cycle analysis
Assay type: cell-based, human
Procedure, shortened: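 Cells were grown in six-well plates and treated 48 hrs, then harvested and centrifuged 5 mins. They were resuspended in precooled PBS, centrifuged again, and fixed in 70% ethanol overnight at 4°C. After a PBS rinse, cells were stained with propidium iodide. Red fluorescence of 1×10^5 cells was measured by flow cytometry with 488 nm excitation.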

## O[C@@H](CS)[C@@H](O)CS [DTT]
  Cell cycle effect (in words): cells were blocked in G0/G1phase
